Reference: ChEMBL document CHEMBL1143237, “Sulfonamide-1,2,4-triazole derivatives as antifungal and antibacterial agents: synthesis, biological evaluation, lipophilicity, and conformational studies” (Bioorg Med Chem, 2008)
≈ marks a conversion by molar mass, not a printed value.

Assays:
[1] = system: Salmonella enteritidis; assay: Antibacterial activity against Salmonella enteritidis ATCC 13076 after 24 hrs by microdilution test; format: functional, Salmonella enterica subsp. enterica serovar Enteritidis; conditions: Salmonella enterica, ATCC 13076, 24 h
Summary of the method: (§1)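 Broth microdilution in LB medium in 96-well plates. Inoculum 1.0 × 10⁴ CFU per well, from a suspension set to 1.0 × 10⁵ CFU/ml in sterile saline. Compounds at […] µg/ml. Incubation 24 h at 28 °C. MIC is the lowest concentration with no visible growth under a binocular microscope. MBC by subculturing 2 µl into fresh broth for a further 72 h. OD540 read against blank. DMSO negative control.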

[2] = system: Talaromyces funiculosus; assay: Antifungal activity against Penicillium funiculosum ATCC 36839 after 72 hrs by microdilution test; format: functional; conditions: ATCC 36839, 72 h
Summary of the method: (§2)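 Modified microdilution in malt broth. Spores were washed from malt agar with sterile 0.85% saline containing 0.1% Tween 80 and adjusted to about 1.0 × 10⁵ per well. Compounds were dissolved in DMSO and tested at […] µg/ml. Incubation 72 h at 28 °C. MIC is the lowest concentration with no visible growth under a binocular microscope. MFC by 2 µl subculture and a further 72 h at 28 °C.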

[3] = system: Micrococcus luteus; assay: Antibacterial activity against Micrococcus flavus ATCC 10240 after 24 hrs by microdilution test; format: functional; conditions: ATCC 10240, 24 h; summary of the method: as §1
[4] = system: Enterobacter cloacae; assay: Antibacterial activity against Enterobacter cloacae after 24 hrs by microdilution test; format: functional; summary of the method: as §1
[5] = system: Trichoderma viride; assay: Antifungal activity against Trichoderma viride IAM 5061 after 72 hrs by microdilution test; format: functional; summary of the method: as §2
[6] = system: Staphylococcus epidermidis; assay: Antibacterial activity against Staphylococcus epidermidis ATCC 12228 after 24 hrs by microdilution test; format: functional; conditions: ATCC 12228, 24 h; summary of the method: as §1
[7] = system: Aspergillus versicolor; assay: Antifungal activity against Aspergillus versicolor ATCC 11730 after 72 hrs by microdilution test; format: functional; conditions: ATCC 11730, 72 h; summary of the method: as §2
[8] = system: Aspergillus niger; assay: Antifungal activity against Aspergillus niger ATCC 6275 after 72 hrs by microdilution test; format: functional; conditions: ATCC 6275, 72 h; summary of the method: as §2
[9] = system: Salmonella typhimurium; assay: Antibacterial activity against Salmonella Typhimurium ATCC 13311 after 24 hrs by microdilution test; format: functional, Salmonella enterica subsp. enterica serovar Typhimurium; conditions: Salmonella enterica, ATCC 13311, 24 h; summary of the method: as §1
[10] = system: Bacillus cereus; assay: Antibacterial activity against Bacillus cereus ATCC 10907 after 24 hrs by microdilution test; conditions: ATCC 10907, 24 h
[11] = system: Aspergillus flavus; assay: Antifungal activity against Aspergillus flavus ATCC 9643 after 72 hrs by microdilution test; format: functional; conditions: ATCC 9643, 72 h; summary of the method: as §2
[12] = Partition coefficient, log P of the compound; format: physicochemical; conditions: octanol/water
Summary of the method: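 Calculated, not measured: AlogP, IAlogP, ClogP, Cosmo logP, mlogP, Kowwin and XlogP were computed and averaged.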

[13] = system: Aspergillus ochraceus; assay: Antifungal activity against Aspergillus ochraceus ATCC 12066 after 72 hrs by microdilution test; format: functional; conditions: ATCC 12066, 72 h; summary of the method: as §2
[14] = system: Escherichia coli; assay: Antibacterial activity against Escherichia coli ATCC 35210 after 24 hrs by microdilution test; format: functional; conditions: ATCC 35210, 24 h; summary of the method: as §1

- MIC [1]: 150 µg/mL (≈ 345 µM)
- MIC [2]: 100 µg/mL (≈ 230 µM)
- MIC [3]: 150 µg/mL (≈ 345 µM)
- MIC [4]: 100 µg/mL (≈ 230 µM)
- MIC [5]: 50 µg/mL (≈ 115 µM)
- MIC [6]: 150 µg/mL (≈ 345 µM)
- MIC [7]: 100 µg/mL (≈ 230 µM)
- MIC [8]: 100 µg/mL (≈ 230 µM)
- MIC [9]: 100 µg/mL (≈ 230 µM)
- MIC [10]: 150 µg/mL (≈ 345 µM)
- MIC [11]: 50 µg/mL (≈ 115 µM)
- logP [12]: 1.72
- MIC [13]: 100 µg/mL (≈ 230 µM)
- MIC [14]: 100 µg/mL (≈ 230 µM)
Compound: COc1cc(Cc2n[nH]c(=S)n2-c2ccccc2)c(S(=O)(=O)N(C)C)cc1OC
- MBC [1]: 150 µg/mL (≈ 345 µM)
- MFC [2]: 100 µg/mL (≈ 230 µM)
- MBC [3]: 150 µg/mL (≈ 345 µM)
- MBC [4]: 100 µg/mL (≈ 230 µM)
- MFC [5]: 100 µg/mL (≈ 230 µM)
- MBC [6]: 150 µg/mL (≈ 345 µM)
- MFC [7]: 150 µg/mL (≈ 345 µM)
- MFC [8]: 150 µg/mL (≈ 345 µM)
- MBC [9]: 150 µg/mL (≈ 345 µM)
- MBC [10]: 150 µg/mL (≈ 345 µM)
- MFC [11]: 100 µg/mL (≈ 230 µM)
- MFC [13]: 150 µg/mL (≈ 345 µM)
- MBC [14]: 150 µg/mL (≈ 345 µM)
